{"source": "paper PMC10442107", "about": "(Hepatology (Baltimore, Md.), 2023)", "key": {"[1]": {"settings": "compared with levels in BDL mice of the current study; cited from earlier work"}, "BDL mice": {"test_system": "BDL mice", "assay": "Bile duct ligation", "type": "in vivo, mouse", "settings": "3 mg/kg/d", "how_it_was_run": "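Male mice on a C57BL/6J background, age-matched, underwent bile duct ligation. Oral gavage dosing started 3 days after surgery and continued once daily for 11 days, with the comparator ASBT inhibitor at 3 mg/kg. Blood for serum biochemistry was taken by cardiac puncture at sacrifice. RNAseq was run on RNA from terminal liver samples (15 mg fresh tissue).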"}, "ileal ASBT": {"target": "T1, ileal ASBT (Mus musculus, UniProt P70172)", "T1 sequence (P70172 1-348)": "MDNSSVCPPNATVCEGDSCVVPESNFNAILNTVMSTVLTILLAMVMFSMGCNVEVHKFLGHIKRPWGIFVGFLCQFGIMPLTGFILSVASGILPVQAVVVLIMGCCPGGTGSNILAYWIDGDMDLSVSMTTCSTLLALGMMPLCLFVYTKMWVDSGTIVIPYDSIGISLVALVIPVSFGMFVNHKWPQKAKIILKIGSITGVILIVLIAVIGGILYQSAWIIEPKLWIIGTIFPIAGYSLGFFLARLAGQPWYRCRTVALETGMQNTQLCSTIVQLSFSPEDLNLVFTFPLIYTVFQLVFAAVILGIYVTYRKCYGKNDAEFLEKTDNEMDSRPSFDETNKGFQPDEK", "assay": "Pharmacodynamic study in normal wild-type C57BL/6N mice", "type": "in vivo", "how_it_was_run": "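Adult C57BL/6N mice (13–14 weeks) were gavaged daily for 8 days with the test compound at 3 or 10 mg/kg/d or with vehicle (0.5% CMC + 0.1% Tween 80). Feces were collected between days 6 and 7 and urine 2 h after the day-8 terminal dose. Total bile acids were measured with commercial kits and compared with vehicle by 1-way ANOVA with Dunnett post hoc test.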"}, "[2]": {"assay": "Oral pharmacokinetic profile of A3907 and A3309 in BDL mice", "type": "in vivo, mouse", "how_it_was_run": "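Adult male C57BL/6 mice with bile duct ligation received the test compound or a gut-restricted ASBT inhibitor by mouth at 3 or 10 mg/kg once daily for 7 days. Plasma exposure was profiled and set against normal wild-type mice dosed under the same conditions.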"}, "[3]": {"settings": "pediatric, cited from earlier work"}, "Mdr2 −/− mice": {"test_system": "Mdr2 −/− mice", "settings": "cited from earlier work"}, "[4]": {"settings": "11 days, A3907 vs A3309 comparison"}, "[5]": {"settings": "progressive familial intrahepatic cholestasis"}}, "note": "Like-named read-outs stand apart in the source and are kept apart here."}
{"smiles": "CCCCC1(CCCC)CN(c2ccccc2)c2cc(SC)c(OCC(=O)N[C@@H](C(=O)NCC(=O)O)c3ccccc3)cc2S(=O)(=O)C1", "note": "[A3309]", "values": [{"measurement": "systemic exposure in humans at the therapeutically relevant dose", "setting": "[1]", "value": "several-fold lower than levels demonstrating signs of efficacy in BDL mice"}, {"measurement": "serum and biliary BAs levels", "setting": "BDL mice; [4]", "value": "attenuated BA levels in a nonsignificant fashion"}, {"measurement": "urinary BA excretion", "setting": "BDL mice; [4]", "value": "induced urinary BA excretion to some extent"}, {"measurement": "number of dysregulated hepatic genes normalized", "setting": "BDL mice; liver RNAseq, of 5790 DEGs vs sham", "value": 15}, {"measurement": "urine BA levels", "setting": "ileal ASBT; normal mice, oral 3 and 10 mg/kg/d, 2 hours after dose on day 8", "value": "did not change"}, {"measurement": "fecal BA levels", "setting": "ileal ASBT; normal nonfasted mice, oral 3 and 10 mg/kg/d once daily for 7 days, vs vehicle", "value": "significant elevation of fecal BA levels"}, {"measurement": "serum levels compared with A3907", "setting": "[2]; BDL mice, 3 or 10 mg/kg oral daily", "value": "significantly lower than A3907"}, {"measurement": "plasma exposure in BDL mice relative to normal WT mice", "setting": "[2]; same experimental conditions, WT data not shown", "value": "~ 6 fold"}]}
{"smiles": "CCCCC1(CCCC)CN(c2ccccc2)c2cc(SC)c(OCC(=O)N[C@@H](C(=O)N[C@@H](CC)C(=O)O)c3ccc(O)cc3)cc2S(=O)(=O)N1", "note": "[A4250, odevixibat]", "values": [{"measurement": "BA load", "setting": "[3]; [5]", "value": "reduced"}, {"measurement": "pruritus", "setting": "[3]; [5]", "value": "decreased"}, {"measurement": "BA levels in serum and bile", "setting": "Mdr2 −/− mice", "value": "reduced"}, {"measurement": "cholestatic liver disease", "setting": "Mdr2 −/− mice", "value": "improved"}]}
{"smiles": "CCCCC1(CCCC)CS(=O)(=O)c2ccc(N(C)C)cc2[C@@H](c2ccc(OCCCC[N+]34CCN(CC3)CC4)cc2)[C@H]1O", "note": "[SC-435]", "values": [{"measurement": "BA levels in serum and bile", "setting": "Mdr2 −/− mice", "value": "reduced"}, {"measurement": "cholestatic liver disease", "setting": "Mdr2 −/− mice", "value": "improved"}]}
{"smiles": "CCCCC1(CCCC)CS(=O)(=O)c2ccc(N(C)C)cc2[C@@H](c2ccc(OCc3ccc(C[N+]45CCN(CC4)CC5)cc3)cc2)[C@H]1O", "note": "[maralixibat]", "values": [{"measurement": "BA load", "setting": "[3]; Alagille syndrome", "value": "reduced"}, {"measurement": "pruritus", "setting": "[3]; Alagille syndrome", "value": "decreased"}]}
